From ChEMBL document CHEMBL3352645, “Bioactive 6S-styryllactone constituents of Polyalthia parviflora” (J Nat Prod, 2014)
Calls of active or inactive are those of the source. The rule behind the calls is not given here.

Columns and labels:
Assay type in all cases: functional, cell-based
[1] = system: MDA-MB-231; assay: Cytotoxicity against human MDA-MB-231 cells after 72 hrs by MTT assay; details: for IC50: MDA-MB-231, 72 h
Procedure, shortened: (§1)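 Hep G2 and MDA-MB-231 plated at 1 × 10^4 cells per well in triplicate with various compound concentrations. At 72 h medium removed, MTT (0.5 mg/mL) added for 1 h at 37 °C, crystals solubilized in DMSO, absorbance at 550 nm. Doxorubicin control; IC50 as mean of triplicates.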

[2] = system: Neutrophil; assay: (§2) Antiinflammatory activity in human neutrophils assessed as inhibition of fMLP/CB-induced elastase release after 5 mins by spectrophotometry
Procedure, shortened: (§3)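 Neutrophils equilibrated with MeOSuc-Ala-Ala-Pro-Val-p-nitroanilide (100 μM) at 37 °C for 2 min, then exposed to compound 5 min. Activated with CB (0.5 μg/mL) plus FMLP (100 nM). Elastase release (azurophilic degranulation) followed as absorbance change at 405 nm; IC50 = concentration giving 50% inhibition; n = 3.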

[3] = system: A549; assay: Cytotoxicity against human A549 cells after 72 hrs by MTT assay; details: for IC50: A549, 72 h
Procedure, shortened: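 A549 seeded at 5 × 10^3 cells per well in triplicate, exposed to various compound concentrations. After 72 h medium replaced by MTT (0.5 mg/mL), 1 h at 37 °C; formazan dissolved in DMSO, absorbance read at 550 nm. Doxorubicin control; IC50 as mean of triplicates.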

[4] = system: Neutrophil; assay: (§4) Antiinflammatory activity in human neutrophils assessed as inhibition of fMLP/CB-induced superoxide anion generation after 5 mins by spectrophotometry
Procedure, shortened: (§5)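 Cells with 0.5 mg/mL ferricytochrome c and 1 mM Ca2+ equilibrated 37 °C for 2 min, compound added 5 min, then cytochalasin B (1 μg/mL) 3 min before FMLP (100 nM) activation for 10 min. SOD-inhibitable ferricytochrome c reduction monitored continuously at 550 nm under stirring; IC50 from 50% inhibition; n = 3.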

[5] = system: HepG2; assay: Cytotoxicity against human HepG2 cells after 72 hrs by MTT assay; details: for IC50: HepG2, 72 h; procedure, shortened: as §1
[6] = as §2; details: Neutrophil; procedure, shortened: as §3
[7] = as §4; details: Neutrophil; procedure, shortened: as §5

IC50 [6] | IC50 [7] | SMILES | IC50 [1] | inhibition [2] | IC50 [3] | inhibition [4] | IC50 [5] | Activity [1] | Activity [3] | Activity [5]
 |  | CO[C@H](c1ccccc1)[C@@H](O)[C@@H]1CC=CC(=O)O1 | > 10 µM | inactive | > 10 µM | inactive | > 10 µM |  |  | 
 |  | O=C1C=CC[C@@H]([C@H](O)[C@@H](O)c2ccccc2)O1 |  | inactive |  | inactive | > 10 µM |  |  | 
 |  | CO[C@@H](c1ccccc1)[C@H](O)[C@@H]1CC=CC(=O)O1 | > 10 µM | inactive | > 10 µM | inactive | > 10 µM |  |  | 
 |  | COc1cccc2c1C(=O)c1c(O)c3c(c(O)c1C2=O)C[C@@](O)(C(=O)CO)C[C@@H]3O[C@H]1C[C@H](N)[C@H](O)[C@H](C)O1 [DOXORUBICIN] | 0.88 µM |  | 0.87 µM |  |  |  |  | 
6.8 µM | 11.6 µM | O=c1cccc(/C=C/c2ccccc2)o1 | > 10 µM |  | > 10 µM |  | > 10 µM |  |  | 
19.8 µM | 21.2 µM | O=C1C=CC[C@@H]([C@@H]2O[C@H]2c2ccccc2)O1 | > 10 µM |  | > 10 µM |  | > 10 µM |  |  | 
 |  | O=C1C[C@H]2C[C@H](O1)[C@H](O)[C@@H](c1ccccc1)O2 |  | inactive |  | inactive |  | inactive | inactive | inactive
15.4 µM | 8.3 µM | O=C1C=CC[C@@H](/C=C/c2ccccc2)O1 | > 10 µM |  | > 10 µM |  | > 10 µM |  |  | 
 | 30 µM | O=C1C=CC[C@@H]([C@H](O)[C@H](Cl)c2ccccc2)O1 | > 10 µM |  | > 10 µM |  | > 10 µM |  |  | 
14.6 µM | 8.1 µM | O=C1C=CC(O)[C@H](/C=C/c2ccccc2)O1 (stereo partly specified) | > 10 µM |  | 7.9 µM |  | > 10 µM |  |  | 
1.9 µM | 6.3 µM | CNC(=O)c1cc(Oc2ccc(NC(=O)Nc3ccc(Cl)c(C(F)(F)F)c3)cc2)ccn1 [SORAFENIB] |  |  |  |  |  |  |  | 
 |  | O=C1C=CC[C@@H]([C@@H](O)[C@@H](O)c2ccccc2)O1 | > 10 µM | inactive | > 10 µM | inactive | > 10 µM |  |  | 
